High-throughput results as filed in PubChem BioAssay.
Shown is part of a subset that was picked to be rich in hits.
T cruzi growth-1: blocks T. cruzi growth in NIH3T3 culture; inhibition, % at 8.34 µM; actives 5.9% (n = 77,000); T. cruzi beta-gal in NIH3T3, GalScreen luminescence, 90 h;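 active = mean inhibition above about 93%, with at least 55% of replicates each passing it, limit read from the data, passing the limit was not always enough; inconclusive = only one of those two conditions holds; inactive = neither condition holds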
IDH1 R132H inh: blocks human IDH1 R132H reductase activity | O75874 | diaphorase/resazurin fluorescence, 60 min | actives 0.18% (n = 70,000) | inhibition, % at 10 µM; in the data active = inhibition above about 34%; inconclusive = no clear call, values can overlap the other calls; inactive = below about 11%;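 also: 0% = DMSO and 100% = no enzyme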
KDM4C inh: blocks human GASC-1 (KDM4C) demethylase activity | inhibition, % at 12.5 µM | actives 0.15% (n = 96,000) | GST-KDM4C 2-372, H3K9me3 peptide, LANCE TR-FRET | Q9H3R0;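 active = mean replicate inhibition above about 25%, with at least 55% of replicates also reaching it, limit read from the data, passing the limit was not always enough; inconclusive = only one of those two conditions met; inactive = neither condition met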
Target sequence (Q9H3R0 2-372 limits assumed): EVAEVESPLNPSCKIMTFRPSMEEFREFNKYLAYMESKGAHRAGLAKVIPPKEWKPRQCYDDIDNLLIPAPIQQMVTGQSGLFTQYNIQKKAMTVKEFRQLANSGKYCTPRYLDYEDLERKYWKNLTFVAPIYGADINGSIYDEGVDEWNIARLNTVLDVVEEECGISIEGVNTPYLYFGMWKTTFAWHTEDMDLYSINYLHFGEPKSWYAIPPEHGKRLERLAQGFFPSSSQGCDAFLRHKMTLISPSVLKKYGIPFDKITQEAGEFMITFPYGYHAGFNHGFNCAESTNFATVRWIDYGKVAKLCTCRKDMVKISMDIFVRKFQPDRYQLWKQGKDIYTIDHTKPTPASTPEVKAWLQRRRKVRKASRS
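System: N-terminal GST-fused human GASC-1 (KDM4C) fragment, residues 2-372; amount: enzyme final amount 10 nM; incubation: reaction 30 min RT, detection step 1 h RT; medium: HEPES buffer, pH 7.5, plus ascorbate; technique: LANCE TR-FRET, Eu antibody, ULight-streptavidin, EDTA, ex 340 nm, em 618/671 nm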
T cruzi growth-2: blocks T. cruzi growth in NIH3T3 host cells. shares compounds with T cruzi growth-1. T. cruzi beta-gal in NIH3T3, GalScreen luminescence, 90 h. inhibition, % at 8.35 µM. actives 72% (n = 5,600). AID 651739;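 active = mean replicate inhibition above about 95% and at least 55% of replicates individually reaching it, limit read from the data; inconclusive = only one of the two criteria is met; inactive = neither criterion is met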
T cruzi growth-3: Trypanosoma cruzi proliferation inhibition; inhibition, % at 2.09 µM; shares compounds with T cruzi growth-1; T. cruzi beta-gal in NIH3T3, GalScreen luminescence, 90 h; AID 651740; actives 21% (n = 5,600);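 active = mean inhibition above about 95%, with at least 55% of replicates also reaching it, limit read from the data; inconclusive = meets just one of the two conditions; inactive = meets neither condition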;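 also: plate controls were neutral control median for no effect and positive control median for full effect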
NIH3T3 tox: kills mouse NIH/3T3 fibroblasts | NIH/3T3 viability, CellTiter-Glo ATP luminescence, 90 h | AID 651742 | actives 14% (n = 5,600) | cytotoxicity (signal decrease), % at 8.35 µM | shares compounds with T cruzi growth-1;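 active = mean signal decrease across replicates above about 35% based on untreated-well scatter, with enough replicates individually passing, limit read from the data; inconclusive = no rule stated though some were filed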;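 also: 0% = median of neutral control wells and 100% = median of positive control wells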
NIH3T3 tox 2: kills mouse NIH/3T3 fibroblasts; shares compounds with T cruzi growth-1; NIH/3T3 viability, CellTiter-Glo ATP luminescence, 90 h; inhibition, % at 24.9 µM; actives 56% (n = 5,600);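 active = mean loss of cell viability signal at or above a set limit, and enough replicates individually reaching it; inconclusive = meets only the mean limit or only the replicate share; inactive = meets neither condition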;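 also: 0% = median of neutral control wells and 100% = median of positive control wells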
Starred values were filed as active, the others as inactive; ? = inconclusive; . = no result shown.

SMILES | T cruzi growth-1 | IDH1 R132H inh | KDM4C inh | T cruzi growth-2 | T cruzi growth-3 | NIH3T3 tox | NIH3T3 tox 2
CCCC#Cc1ccc2c(c1)O[C@H](CN(C)C(=O)c1ccccc1F)[C@H](C)CN([C@H](C)CO)S2(=O)=O | 33 | -7 | -1 | . | . | . | .
O=C(Nc1ccc(F)cc1)N1CCCCN2[C@@H](CO)[C@H](c3ccc(C#Cc4ccccn4)cc3)[C@@H]2C1 | 123* | . | -2 | 107* | 75 | -14 | 6
C[C@@H]1CCCCO[C@H](CN(C)Cc2ccncc2)[C@H](C)CN([C@@H](C)CO)C(=O)c2cc(NS(C)(=O)=O)ccc2O1 | 104* | 7 | 0 | 19 | -11 | -20 | -2
C[C@H]1CN([C@@H](C)CO)C(=O)c2c(c3ccccc3n2C)-c2ccccc2CO[C@@H]1CN(C)C(=O)[C@@H](Cc1ccccc1)N(C)C | -9 | . | 0 | . | . | . | .
COc1cccc(S(=O)(=O)N2CCCCN3[C@@H](CO)[C@H](c4ccc(-c5cccnc5)cc4)[C@@H]3C2)c1 | 107* | . | 1 | 100* | 43 | ? | 38*
Cc1noc(C)c1NC(=O)Nc1ccc2c(c1)C(=O)N([C@H](C)CO)C[C@@H](C)[C@H](CN(C)Cc1ccc(C(F)(F)F)cc1)OCCCC[C@H](C)O2 | ? | -1 | 0 | 114* | 30 | -8 | 69*
CN1C(=O)c2cc(NC(=O)Nc3ccccc3F)ccc2OC[C@@H]2O[C@H](CC(=O)NCc3ccc(-c4ccccc4)cc3)CC[C@@H]21 | 47 | . | 0 | . | . | . | .
COc1ccc(CNC(=O)C[C@H]2C[C@H]3c4cc(NC(=O)NC5CCCC5)ccc4O[C@H]3[C@H](CO)O2)cc1 | -35 | 0 | -1 | . | . | . | .
O=C(COc1ccc([N+](=O)[O-])cc1)Nc1ccc2oc(-c3ccccc3Br)nc2c1 | . | 0 | . | . | . | . | .
CCCC#Cc1ccc2c(c1)O[C@H](CN(C)C(=O)C1CC1)[C@@H](C)CN([C@H](C)CO)S2(=O)=O | 72 | . | -1 | . | . | . | .
C[C@@H]1CN([C@H](C)CO)S(=O)(=O)c2ccc(-c3cccnc3)cc2O[C@@H]1CN(C)C(=O)c1ccc2c(c1)OCO2 | 17 | 1 | -1 | . | . | . | .
C[C@H]1CN([C@@H](C)CO)C(=O)c2cc(C#CCN(C)C)cnc2O[C@@H]1CN(C)C(=O)Cc1ccccc1 | . | 0 | 4 | . | . | . | .
CN(C)C(=O)c1ccc(-c2ccc(C3[C@H]4CNC[C@@H]3N4C(=O)Nc3ccccc3F)cc2)cc1 (some centres undefined) | . | . | 0 | . | . | . | .
COc1cccc(C#Cc2ccc([C@@H]3[C@@H](C#N)N(C(=O)C4CC4)[C@H]3CO)cc2)c1 | 91 | . | -2 | . | . | . | .
C/C=C/c1ccc([C@@H]2[C@H](CN(C)S(=O)(=O)c3ccccc3)N[C@@H]2CO)cc1 | 108* | . | 1 | 47 | 25 | -10 | 37*
COc1cccc(S(=O)(=O)N(C)C[C@H]2Oc3ncc(C#CCC(C)C)cc3C(=O)N([C@@H](C)CO)C[C@@H]2C)c1 | ? | 0 | 0 | 111* | 55 | 4 | 73*
C/C=C/c1ccc([C@H]2[C@@H](CO)N(C(=O)Nc3ccccc3F)[C@H]2C#N)cc1 | 105* | 1 | 0 | 87 | 56 | 10 | 48*
CO[C@@H]1CN(C)C(=O)c2ccc(NS(C)(=O)=O)cc2OC[C@@H](C)N(C)C[C@H]1C | -3 | 0 | 11 | . | . | . | .
C[C@@H]1CN([C@H](C)CO)C(=O)c2cc(NS(C)(=O)=O)ccc2O[C@@H](C)CCCCO[C@H]1CN(C)C(=O)C1CCCCC1 | 27 | 2 | -2 | . | . | . | .
N#C[C@@H]1[C@@H](c2ccc(C#Cc3ccccc3F)cc2)[C@H](CO)N1C(=O)C1CC1 | 104* | . | -3 | 103* | 93 | 10 | 19
C[C@@H]1CCCCO[C@H](CN(C)C(=O)Nc2ccc(C(F)(F)F)cc2)[C@@H](C)CN([C@@H](C)CO)C(=O)c2cc(NS(=O)(=O)c3ccccc3)ccc2O1 | 86 | . | 0 | . | . | . | .
COC(=O)CCCCCCC(=O)N/N=C/C=C/c1ccc(O)c(OC)c1 | . | 1 | . | . | . | . | .
C[C@H](CO)N1C[C@H](C)[C@@H](CN(C)Cc2ccncc2)Oc2cc(-c3ccccc3F)ccc2S1(=O)=O | 114* | 1 | 1 | 96* | 100* | 59* | 98*
COc1ccc(S(=O)(=O)Nc2ccc3c(c2)C(=O)N([C@@H](C)CO)C[C@@H](C)[C@H](CN(C)Cc2ccc(C(=O)O)cc2)OCCCC[C@H](C)O3)cc1 | 86 | . | 1 | . | . | . | .
C[C@H](CO)N1C[C@H](C)[C@@H](CN(C)C)Oc2ccc(NC(=O)Cc3cn(C)c4ccccc34)cc2C1=O | . | -2 | 0 | . | . | . | .
SMILES | T cruzi growth-1 | IDH1 R132H inh | KDM4C inh | T cruzi growth-2 | T cruzi growth-3 | NIH3T3 tox | NIH3T3 tox 2
Cc1ccc(S(=O)(=O)N(C)C[C@H]2Oc3cc(C#Cc4ccccc4)ccc3S(=O)(=O)N([C@H](C)CO)C[C@H]2C)cc1 | . | -1 | -1 | . | . | . | .
CS(=O)(=O)Nc1ccc2c(c1)[C@H]1C[C@@H](CC(=O)NCc3cccc(F)c3)O[C@H](CO)[C@H]1O2 | . | 0 | -3 | . | . | . | .
CNC[C@@H]1Oc2c(NS(=O)(=O)c3c(C)noc3C)cccc2C(=O)N([C@@H](C)CO)C[C@@H]1C | 67 | 4 | 0 | . | . | . | .
CC(=O)N[C@H]1CC[C@H](CC(=O)NCC2CCCCC2)O[C@H]1CO | -9 | 0 | 0 | . | . | . | .
O=C(C[C@@H]1CC[C@@H]2[C@H](COC[C@@H](O)CN2S(=O)(=O)c2ccc(F)cc2)O1)NCCN1CCCCC1 | 51 | . | 0 | . | . | . | .
N#Cc1ccc(-c2ccc3c(c2)[C@@H]2[C@@H](CCN2C(=O)C2CC2)[C@@H](CO)N3)cc1 | 104* | . | 6 | 107* | 85 | -3 | 35*
Cc1cc2cc(O)cc(O)c2c(=O)o1 | . | 0 | . | . | . | . | .
Cc1cc(C(=O)Nc2cccc3c2O[C@@H](CN(C)Cc2ccc(C(=O)O)cc2)[C@@H](C)CN([C@H](C)CO)C3=O)n(C)n1 | . | 1 | 0 | . | . | . | .
CCN(C[C@H]1N[C@@H](CO)[C@@H]1c1ccc(-c2ccccc2)cc1)C(=O)COC | 85 | . | 0 | . | . | . | .
COc1ccc(S(=O)(=O)N2CC[C@@H]3[C@H](CO)Nc4ccc(-c5ccc(C#N)cc5)cc4[C@@H]32)cc1 | 109* | . | 7 | 101* | 103* | 42* | 49*
CC(C)(O)C#Cc1ccc([C@H]2[C@H]3CN(C(=O)c4cccc(F)c4)CCCCN3[C@H]2CO)cc1 | 79 | . | 0 | . | . | . | .
CCS(=O)(=O)N1CCCCN2[C@H](CO)[C@@H](c3ccc(-c4ccccc4C)cc3)[C@H]2C1 | 61 | . | 0 | . | . | . | .
O=C1CN(S(=O)(=O)c2cccc(F)c2)C[C@H]2[C@@H](c3ccc(-c4ccc(F)cc4)cc3)[C@H](CO)N12 | . | . | 0 | . | . | . | .
O=C(C1CCC1)N1CCCCN2[C@H](C1)[C@H](c1ccc(C#CC3CCCC3)cc1)[C@@H]2CO | 103* | . | . | 108* | 54 | 27 | 104*
